The text below walks through data of PMC5552226 (EBioMedicine, 2017).

What is called AUC(0-t) is exposure summed from dosing to a finite time, without extrapolation to infinity. A lower AUC(0-t) goes with low exposure. Broadly, the Cmax is the highest concentration seen after dosing. For orientation: half-life means the time in which the quantity being followed falls by half. A lower half-life goes with rapid decline.

One data set in a line: Safety and tolerability. As to conditions: IM 10 IU (17 μg); N = 16. The class given is in vivo, human. In short, it runs like this: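 Healthy female volunteers in a single-centre, single-blind, fixed-sequence phase 1 study received a single IM dose of test compound, 10 IU, alongside inhaled dosing sessions. Adverse events and serious adverse events were recorded throughout the study. Spirometry, clinical laboratory tests, vital signs, ECG intervals, physical examination and cardiac telemetry were checked at set post-dose times. Follow-up visit 7–21 days after the last inhaled dose. Data were summarised descriptively.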

A short description of data set [1]: Plasma oxytocin pharmacokinetics, phase 1 single-dose study. The class given is in vivo, human.
The conditions of data set [2]: sublingual, male volunteers; ref De Groot et al., 1995; cited from earlier work.
[3] abbreviates: female, human, plasma, im, 10 IU.

As for `CC[C@H](C)[C@@H]1NC(=O)[C@H](Cc2ccc(O)cc2)NC(=O)[C@@H](N)CSSC[C@@H](C(=O)N2CCC[C@H]2C(=O)N[C@@H](CC(C)C)C(=O)NCC(N)=O)NC(=O)[C@H](CC(N)=O)NC(=O)[C@H](CCC(N)=O)NC1=O` [IM oxytocin, oxytocin], in the data set “Safety and tolerability”, the “AE that led to discontinuation of study drug or withdrawal from the study, number of subjects” value worked out at 0; the “Deaths, number of AEs” value is recorded as 0; the “Deaths, number of subjects” value is on record as 0; the “Headache (drug-related), number of AEs” value was 1. In “Safety and tolerability”, the “Led to discontinuation of study drug or withdrawal from the study, number of AEs” value is reported as 0 and the “Non-fatal SAEs, number of subjects” value is 0. Besides, in data set [1] (IM 10 IU, LLQ 2 pg/mL), the “subjects in whom plasma oxytocin remained quantifiable up to 4 h” value is recorded as 5/16. Moreover, the “AUC(0–3 h), adjusted geometric mean” value in data set [1] (IM 10 IU, plasma, mixed-effect model, PK population) came out at 127.61 pg·h/mL. Also, in data set [1] (setting [3]), the AUC(0-t) was 0.12 ng·h/mL, the peak level (Cmax) was 0.19 ng/mL, the half-life is 38.4 min and the level at 0.5 h was 0.0822 ng/mL. Further, in data set [1] (setting [3]), the tmax was found to be 10.2 min. The tmax in data set [1] (following IM administration (10 IU), plasma) was ~ 10 min.
For oxytocin [sublingual oxytocin], in data set [2], the absorption half-life result is on record as “long absorption half-life”, the bioavailability result is reported as “poor bioavailability” and the lag time result is “long lag time”.
